Assay results: ChEMBL document CHEMBL2384907, “Identification of substituted pyrimido[5,4-b]indoles as selective Toll-like receptor 4 ligands” (J Med Chem, 2013)
Activity calls are given as the source filed them. The rule behind the calls is not given here.

Columns and labels:
[1] = molecular target: Toll-like receptor 3 (Homo sapiens) (UniProt O15455); assay: Activation of human TLR3 transfected in HEK293 cells at 10 uM after 20 to 24 hrs by SEAP assay; type: cell-based
[2] = molecular target: T1, Toll-like receptor 4 (Mus musculus) (UniProt Q9QUK6); assay: Activation of mouse TLR4 transfected in HEK293 cells after 18 hrs by SEAP assay relative to N-cyclohexyl-2-(4-oxo-3-phenyl-4,5-dihydro-3H-pyrimido[5,4-b]indol-2-ylthio)acetamide; type: cell-based
T1 sequence (whole entry): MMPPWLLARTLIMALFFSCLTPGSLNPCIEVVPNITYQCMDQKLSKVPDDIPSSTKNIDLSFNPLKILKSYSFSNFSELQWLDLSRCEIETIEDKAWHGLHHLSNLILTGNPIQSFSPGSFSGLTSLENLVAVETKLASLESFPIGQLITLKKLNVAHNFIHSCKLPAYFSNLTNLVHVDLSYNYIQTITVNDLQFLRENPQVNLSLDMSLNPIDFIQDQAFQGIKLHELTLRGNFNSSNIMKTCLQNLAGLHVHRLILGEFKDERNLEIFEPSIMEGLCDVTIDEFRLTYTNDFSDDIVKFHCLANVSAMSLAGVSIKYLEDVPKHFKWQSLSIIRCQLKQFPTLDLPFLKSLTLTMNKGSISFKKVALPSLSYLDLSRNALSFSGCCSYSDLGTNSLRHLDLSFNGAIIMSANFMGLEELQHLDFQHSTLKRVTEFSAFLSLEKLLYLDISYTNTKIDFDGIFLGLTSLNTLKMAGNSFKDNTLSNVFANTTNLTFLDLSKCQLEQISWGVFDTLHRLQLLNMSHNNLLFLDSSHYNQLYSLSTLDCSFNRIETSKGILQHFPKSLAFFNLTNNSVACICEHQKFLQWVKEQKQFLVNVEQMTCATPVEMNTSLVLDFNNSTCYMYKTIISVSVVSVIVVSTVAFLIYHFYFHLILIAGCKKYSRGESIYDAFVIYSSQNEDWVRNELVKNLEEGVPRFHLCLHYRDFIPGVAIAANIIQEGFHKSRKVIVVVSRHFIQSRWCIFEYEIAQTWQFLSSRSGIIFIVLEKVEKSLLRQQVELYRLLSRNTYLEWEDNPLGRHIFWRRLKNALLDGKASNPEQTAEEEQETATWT
Method in brief: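 Mouse TLR4 HEK-Blue cells (2.5 × 10^4/well) given titrated doses 312 nM–10 μM for 18 h, 0.5% DMSO vehicle; SEAP at 630 nm. Percent-activity curves, AUC by trapezoid method, normalized to reference hit set at 100. LPS 10 ng/mL control.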

[3] = molecular target: Toll-like receptor 5 (Homo sapiens) (UniProt O60602); assay: Activation of human TLR5 transfected in HEK293 cells at 10 uM after 20 to 24 hrs by SEAP assay; type: cell-based
Sequence of Toll-like receptor 5 (Homo sapiens) (O60602 whole entry): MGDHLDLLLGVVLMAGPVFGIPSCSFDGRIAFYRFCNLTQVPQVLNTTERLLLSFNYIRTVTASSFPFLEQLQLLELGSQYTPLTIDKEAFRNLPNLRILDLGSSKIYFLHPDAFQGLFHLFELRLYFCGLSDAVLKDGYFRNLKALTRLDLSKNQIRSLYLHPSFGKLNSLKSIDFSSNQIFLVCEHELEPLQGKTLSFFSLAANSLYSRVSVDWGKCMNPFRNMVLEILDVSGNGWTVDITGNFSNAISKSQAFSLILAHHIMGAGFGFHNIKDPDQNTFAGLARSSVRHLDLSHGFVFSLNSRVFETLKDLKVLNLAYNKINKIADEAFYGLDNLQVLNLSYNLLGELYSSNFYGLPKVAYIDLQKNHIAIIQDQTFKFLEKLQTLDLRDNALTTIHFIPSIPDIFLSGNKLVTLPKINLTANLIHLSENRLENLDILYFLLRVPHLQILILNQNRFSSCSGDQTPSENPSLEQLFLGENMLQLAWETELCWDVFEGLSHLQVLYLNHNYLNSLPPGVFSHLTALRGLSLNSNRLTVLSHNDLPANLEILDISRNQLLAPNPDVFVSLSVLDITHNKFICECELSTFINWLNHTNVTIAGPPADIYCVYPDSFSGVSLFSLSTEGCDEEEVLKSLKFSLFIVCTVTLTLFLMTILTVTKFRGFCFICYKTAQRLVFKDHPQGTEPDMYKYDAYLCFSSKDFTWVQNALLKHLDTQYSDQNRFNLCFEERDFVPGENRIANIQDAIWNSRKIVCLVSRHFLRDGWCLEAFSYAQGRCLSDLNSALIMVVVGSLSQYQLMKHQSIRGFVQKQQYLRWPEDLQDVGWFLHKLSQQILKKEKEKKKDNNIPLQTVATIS

[4] = molecular target: Toll-like receptor 4/MD-2/CD14 (Mus musculus) (UniProt Q9QUK6+Q9JHF9+P10810); assay: Activation of mouse TLR4/MD-2/CD14 complex in HEK293 cells assessed as NFkappaB activation by SEAP assay in presence of LPS-RS
[5] = molecular target: T1, Toll-like receptor 4 (Mus musculus); assay: Activation of TLR4 in C57BL/6 mouse BMDC cells assessed as AUC of IL6 release after 18 hrs by ELISA relative to N-cyclohexyl-2-(4-oxo-3-phenyl-4,5-dihydro-3H-pyrimido[5,4-b]indol-2-ylthio)acetamide; type: cell-based
Method in brief: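 C57BL/6 bone marrow DC, 10^5 cells/well in RPMI-10% FCS, 18 h at 37 °C with titrated doses 312 nM–10 μM; supernatant IL-6 by ELISA. Each curve converted to percent activity (background subtracted, plate-adjusted), AUC by trapezoid method, normalized to reference hit set at 100 per experiment. LPS 10 ng/mL positive control; 0.5% DMSO vehicle.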

[6] = molecular target: T1, Toll-like receptor 4 (Mus musculus); assay: Activation of mouse TLR4 transfected in HEK293 cells assessed as NFkappaB activation after 20 to 24 hrs by SEAP assay; type: cell-based
Method in brief: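 Human or mouse TLR4 HEK-Blue cells (2.5 × 10^4/well) incubated with graded concentrations for 20–24 h; NFκB-driven SEAP in culture supernatant measured colorimetrically.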

[7] = molecular target: Toll-like receptor 4 (Homo sapiens) (UniProt O00206); assay: Activation of TLR4 in human PBMC cells assessed as AUC of IL8 release at 10 uM after 18 hrs by ELISA relative to N-cyclohexyl-2-(4-oxo-3-phenyl-4,5-dihydro-3H-pyrimido[5,4-b]indol-2-ylthio)acetamide; type: cell-based
Sequence of Toll-like receptor 4 (Homo sapiens) (O00206 whole entry): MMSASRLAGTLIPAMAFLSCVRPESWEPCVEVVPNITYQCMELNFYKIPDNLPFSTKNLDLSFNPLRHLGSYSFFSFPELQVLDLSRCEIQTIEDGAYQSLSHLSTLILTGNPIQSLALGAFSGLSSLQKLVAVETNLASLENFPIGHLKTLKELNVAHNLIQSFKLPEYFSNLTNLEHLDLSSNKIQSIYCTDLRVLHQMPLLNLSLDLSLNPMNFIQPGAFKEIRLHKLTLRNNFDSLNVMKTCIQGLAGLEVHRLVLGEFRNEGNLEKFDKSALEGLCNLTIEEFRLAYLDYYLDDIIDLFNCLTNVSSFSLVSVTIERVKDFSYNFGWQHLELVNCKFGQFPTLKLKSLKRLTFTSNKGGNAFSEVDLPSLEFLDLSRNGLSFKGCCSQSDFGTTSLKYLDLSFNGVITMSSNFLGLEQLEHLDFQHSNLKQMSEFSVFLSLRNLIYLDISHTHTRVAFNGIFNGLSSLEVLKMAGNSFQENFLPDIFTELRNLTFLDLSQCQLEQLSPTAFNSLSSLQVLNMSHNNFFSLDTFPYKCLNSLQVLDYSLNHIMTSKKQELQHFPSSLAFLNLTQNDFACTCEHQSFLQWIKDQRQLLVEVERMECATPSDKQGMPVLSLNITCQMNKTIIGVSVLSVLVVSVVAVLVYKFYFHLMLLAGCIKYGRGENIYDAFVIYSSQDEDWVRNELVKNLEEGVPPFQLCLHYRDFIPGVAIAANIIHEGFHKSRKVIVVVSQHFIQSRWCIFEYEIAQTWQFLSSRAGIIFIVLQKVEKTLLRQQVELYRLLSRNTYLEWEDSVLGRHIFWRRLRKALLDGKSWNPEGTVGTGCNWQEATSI
Method in brief: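 Human PBMC from buffy coats, 1 × 10^6/mL in complete RPMI, 18 h at 37 °C, 5% CO2 with compound at 10 μM; IL-8 in supernatant by ELISA, normalized to reference hit set at 100. LPS 10 ng/mL positive control.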

[8] = molecular target: Toll-like receptor 2 (Homo sapiens) (UniProt O60603); assay: Activation of human TLR2 transfected in HEK293 cells at 10 uM after 20 to 24 hrs by SEAP assay; type: cell-based
Sequence of Toll-like receptor 2 (Homo sapiens) (O60603 whole entry): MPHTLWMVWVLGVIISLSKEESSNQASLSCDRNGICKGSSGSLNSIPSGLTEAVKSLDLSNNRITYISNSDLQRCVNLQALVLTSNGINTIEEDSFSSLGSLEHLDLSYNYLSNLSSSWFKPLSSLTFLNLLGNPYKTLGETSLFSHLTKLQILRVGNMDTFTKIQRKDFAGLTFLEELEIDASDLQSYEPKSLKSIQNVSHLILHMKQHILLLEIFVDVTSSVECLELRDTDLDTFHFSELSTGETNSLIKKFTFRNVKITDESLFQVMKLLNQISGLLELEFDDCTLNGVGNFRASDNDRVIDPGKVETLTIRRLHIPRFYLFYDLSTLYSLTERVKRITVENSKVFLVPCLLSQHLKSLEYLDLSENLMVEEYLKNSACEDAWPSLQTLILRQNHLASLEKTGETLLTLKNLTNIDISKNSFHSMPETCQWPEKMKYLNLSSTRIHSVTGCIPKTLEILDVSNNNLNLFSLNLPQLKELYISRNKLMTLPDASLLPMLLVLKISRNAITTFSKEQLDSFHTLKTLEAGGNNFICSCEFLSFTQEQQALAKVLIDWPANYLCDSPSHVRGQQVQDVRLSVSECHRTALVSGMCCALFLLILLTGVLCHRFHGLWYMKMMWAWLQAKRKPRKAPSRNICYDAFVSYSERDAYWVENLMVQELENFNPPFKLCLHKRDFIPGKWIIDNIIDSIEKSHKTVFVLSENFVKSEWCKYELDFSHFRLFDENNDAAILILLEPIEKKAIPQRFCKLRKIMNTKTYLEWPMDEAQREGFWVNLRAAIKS

[9] = molecular target: T1, Toll-like receptor 4 (Mus musculus); assay: Activation of TLR4 in C57BL/6 mouse BMDC cells assessed as AUC of IP10 release at 5 uM after 18 hrs by ELISA relative to N-cyclohexyl-2-(4-oxo-3-phenyl-4,5-dihydro-3H-pyrimido[5,4-b]indol-2-ylthio)acetamide; type: cell-based
[10] = molecular target: Toll-like receptor 4 (Homo sapiens) (UniProt O00206); assay: Activation of human TLR4 transfected in HEK293 cells after 18 hrs by SEAP assay relative to N-cyclohexyl-2-(4-oxo-3-phenyl-4,5-dihydro-3H-pyrimido[5,4-b]indol-2-ylthio)acetamide; type: cell-based; set-up: concentration or dose not given beside the values
Method in brief: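 Human TLR4 HEK-Blue cells (2.5 × 10^4/well) given compound at 10 μM for 18 h, 0.5% DMSO vehicle; SEAP in supernatant read at 630 nm, normalized to reference hit set at 100. LPS 10 ng/mL positive control.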

[11] = molecular target: Toll-like receptor 4/MD-2/CD14 (Homo sapiens) (UniProt O00206+Q9Y6Y9+P08571); assay: Activation of human TLR4/MD-2/CD14 transfected in HEK293 cells at 10 uM after 20 to 24 hrs by SEAP assay; type: cell-based
BMDC = assay: Induction of IL6 secretion in C57BL/6 mouse TLR4 deficient BMDC cells at 10 uM after 18 hrs by ELISA; type: functional, cell-based
Method in brief: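 BMDC from Tlr4–/– mice (backcrossed 10 generations onto C57BL/6) and wild-type mice incubated with 10 μM compound for 18 h; IL-6 in culture supernatants by ELISA.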

[12] = molecular target: T1, Toll-like receptor 4 (Mus musculus); assay: Activation of TLR4-mediated type 1 IFN release in C57BL/6 mouse BMDC cells assessed as IP10 level after overnight incubation by ELISA; type: cell-based
Method in brief: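 Wild-type BMDC incubated overnight with graded concentrations, 0.5% DMSO vehicle; IP-10 in supernatants by ELISA as surrogate of type I IFN. Mean ± SEM of triplicates; two independent experiments.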

Sequence of Toll-like receptor 3 (Homo sapiens) (O15455 whole entry): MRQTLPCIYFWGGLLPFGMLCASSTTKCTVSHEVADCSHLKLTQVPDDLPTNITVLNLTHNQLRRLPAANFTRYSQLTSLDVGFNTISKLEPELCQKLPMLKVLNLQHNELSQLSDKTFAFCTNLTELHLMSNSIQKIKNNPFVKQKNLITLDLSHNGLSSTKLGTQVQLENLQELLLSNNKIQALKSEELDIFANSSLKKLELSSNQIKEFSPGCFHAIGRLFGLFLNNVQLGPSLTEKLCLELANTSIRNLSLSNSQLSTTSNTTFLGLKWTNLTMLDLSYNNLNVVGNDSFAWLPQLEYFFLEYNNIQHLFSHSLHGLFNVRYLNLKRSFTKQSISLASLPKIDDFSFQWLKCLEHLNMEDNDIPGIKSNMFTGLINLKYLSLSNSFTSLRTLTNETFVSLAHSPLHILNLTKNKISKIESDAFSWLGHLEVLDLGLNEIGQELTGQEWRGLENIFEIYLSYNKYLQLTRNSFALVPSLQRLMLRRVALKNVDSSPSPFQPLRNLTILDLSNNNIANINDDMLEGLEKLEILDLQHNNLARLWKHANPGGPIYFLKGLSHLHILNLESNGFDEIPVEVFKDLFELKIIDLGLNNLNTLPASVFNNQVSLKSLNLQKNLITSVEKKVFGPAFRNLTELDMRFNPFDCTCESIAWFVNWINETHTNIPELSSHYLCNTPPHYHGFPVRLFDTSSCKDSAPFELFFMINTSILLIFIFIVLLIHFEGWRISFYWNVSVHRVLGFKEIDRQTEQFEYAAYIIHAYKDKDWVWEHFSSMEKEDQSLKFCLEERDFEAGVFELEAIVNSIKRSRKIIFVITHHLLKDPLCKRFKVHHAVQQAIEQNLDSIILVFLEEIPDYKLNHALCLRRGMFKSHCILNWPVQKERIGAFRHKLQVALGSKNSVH

Activity [1]: inactive | Activity [2]: 100% | Activity [3]: inactive | Activity [4]: Dose-dependent effect | Activity [5]: 100% | Activity [6]: Dose-dependent effect | Activity [7]: 100% | Activity [8]: inactive | Activity [9]: 100% | Activity [10]: 100% | Activity [11]: Active | Activity [12]: Dose-dependent effect
Structure (SMILES): O=C(CSc1nc2c([nH]c3ccccc32)c(=O)n1-c1ccccc1)NC1CCCCC1
Activity (BMDC): inactive
